Active and inactive are the calls of the source. No cut-off for these calls is given here.
Experiments:
Homo sapiens [1] = organism: Homo sapiens; experiment: Inhibition of TNFalpha-stimulated NF-kappaB (unknown origin) expressed in human U937 cells at 1 to 5 uM incubated for 3 hrs followed by TNFalpha stimulation measured after 2.5 hrs by luciferase reporter gene assay; assay type: cell-based
[2] = target: T1, Epidermal growth factor receptor (Homo sapiens, UniProt P00533); experiment: biochemical; assay type: cell-based
cells = assay type: cell-based; settings: Homo sapiens, U-937
MDA-MB-231 [3] = experiment: cells; assay type: functional; settings: Homo sapiens, MDA-MB-231, 48 h
Homo sapiens [4] = organism: Homo sapiens; experiment: Inhibition of TNFalpha-stimulated NF-kappaB (unknown origin) expressed in human U937 cells at 5 uM incubated for 3 hrs followed by TNFalpha stimulation measured after 2.5 hrs by luciferase reporter gene assay; assay type: cell-based
[5] = Half life in Sprague-Dawley rat liver microsomes assessed as parent compound remaining at 0.5 uM in presence of NADPH by LC-MS/MS analysis; assay type: ADME, microsome
[6] = Blood clearance in Sprague-Dawley rat by LC-MS/MS analysis; assay type: ADME
[7] = Cmax in NMRI nu/nu mouse at 10 mg/kg, sc administered as single dose by LC-MS analysis; assay type: ADME, organism-based; design: dose 10 mg/kg, route subcutaneous; settings: in vivo
Outline: (§1)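 Female NMRI nu/nu mice (28−32 g), nine animals per compound. Single sc injection of 10 mg/kg, formulated at 1 mg/mL in PBS/propylene glycol (80:20, v/v) by ultrasonication. Blood sampled at 10 min, 30 min, 1, 3, 8 and 24 h, two samples per animal, into heparinized tubes. Plasma proteins precipitated with acetonitrile containing griseofulvin internal standard. Quantified by LC-MS against calibration standards prepared in drug-free plasma.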

[8] = Tmax in NMRI nu/nu mouse at 10 mg/kg, sc administered as single dose by LC-MS analysis; assay type: ADME, organism-based; settings: in vivo; outline: as §1
[9] = Drug uptake in NMRI nu/nu mouse at 10 mg/kg, sc administered as single dose after 24 hrs by LC-MS analysis; assay type: ADME, organism-based; settings: in vivo, read-out: Drug uptake; outline: as §1
[10] = Half life in NMRI nu/nu mouse at 10 mg/kg, sc administered as single dose by LC-MS analysis; assay type: ADME, organism-based; settings: in vivo; outline: as §1
[11] = AUC (0 to 24 hrs) in NMRI nu/nu mouse at 10 mg/kg, sc administered as single dose by LC-MS analysis; assay type: ADME, organism-based; design: dose 10 mg/kg, time < 24 hr, route subcutaneous; settings: in vivo; outline: as §1
[12] = AUC (0 to infinity) in NMRI nu/nu mouse at 10 mg/kg, sc administered as single dose by LC-MS analysis; assay type: ADME, organism-based; design: dose 10 mg/kg, route subcutaneous, time infinity; settings: in vivo; outline: as §1
[13] = Apparent oral clearance in NMRI nu/nu mouse at 10 mg/kg, sc administered as single dose by LC-MS analysis; assay type: ADME, organism-based; settings: in vivo; outline: as §1
Mus musculus [14] = experiment: (§2) Toxicity in human MDA-MB-231 cells xenografted NMRI nu/nu mouse assessed as anomalous behaviour at 10 mg/kg, sc administered 5 days post tumor cell inoculation treated for 14 days followed by treatment pause for 6 days followed by treatment continuation on every second day until day 28 measured on day 7, 14 and day 28; assay type: organism-based; settings: in vivo
Outline: (§3)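 Mice bearing MDA-MB-231 xenografts were monitored for behaviour and body weight over the 28-day sc dosing schedule. Organ morphology was inspected after sacrifice.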

Mus musculus [15] = experiment: as §2, with “effect on organ morphology” for “anomalous behaviour”; assay type: organism-based; settings: in vivo
Outline: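 Female NMRI nu/nu mice (~8 weeks old) received 2 × 10^6 MDA-MB-231 cells in Matrigel into each flank. Dosing began 5 days later (day 1), with 6 mice per group. Compound or vehicle was given sc in PBS/propylene glycol (80:20, v/v) at 1 mg/mL. Behaviour and body weight were followed. Organs were inspected morphologically after sacrifice on day 28.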

Mus musculus [16] = experiment: as §2, with “effect on body weight” for “anomalous behaviour”; assay type: organism-based; settings: in vivo; outline: as §3
Mus musculus [17] = experiment: Toxicity in NMRI nu/nu mouse assessed as anomalous behaviour at 10 mg/kg, sc administered as single dose; assay type: organism-based; settings: in vivo
Mus musculus [18] = experiment: Toxicity in NMRI nu/nu mouse assessed as effect on organ morphology at 10 mg/kg, sc administered as single dose; assay type: organism-based; settings: in vivo
[19] = Solubility in water; assay type: physicochemical; settings: buffer
[20] = target: T1, Epidermal growth factor receptor; settings: at 150 nM
[21] = target: Serine/threonine-protein kinase pim-1 (Homo sapiens, UniProt P11309); experiment: Inhibition of human recombinant full length His-tagged PIM-1 expressed in baculovirus expression system
MDA-MB-231 [22] = experiment: Antitumor activity against human MDA-MB-231 cells xenografted in NMRI nu/nu mouse at 10 mg/kg, sc administered 5 days post tumor cell inoculation treated for 14 days followed by treatment pause for 6 days measured after 21 days; assay type: functional, organism-based
Outline: (§4)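 MDA-MB-231 cells, 2 × 10^6 per site in Matrigel, injected into both flanks of female NMRI nu/nu mice about 8 weeks old; 6 mice per group. From day 5 after inoculation (day 1), sc dosing in PBS/propylene glycol 80:20. Dosing every weekday for 14 days, then a 6-day pause, then every second day from day 21 to sacrifice on day 28. Tumor diameters measured weekly by calipers; unpaired two-tailed t test against vehicle.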

MDA-MB-231 [23] = experiment: as §2, with “Antitumor activity against” for “Toxicity in”, “xenografted in” for “xenografted”, “mouse” for “mouse assessed as anomalous behaviour”; assay type: functional, organism-based; outline: as §4
[24] = target: Receptor tyrosine-protein kinase erbB-4 (Homo sapiens) (UniProt Q15303); experiment: Inhibition of N-terminal GST-tagged human recombinant ERBB4 expressed in baculovirus expression system
Receptor tyrosine-protein kinase erbB-4 (Homo sapiens), sequence (Q15303 whole entry): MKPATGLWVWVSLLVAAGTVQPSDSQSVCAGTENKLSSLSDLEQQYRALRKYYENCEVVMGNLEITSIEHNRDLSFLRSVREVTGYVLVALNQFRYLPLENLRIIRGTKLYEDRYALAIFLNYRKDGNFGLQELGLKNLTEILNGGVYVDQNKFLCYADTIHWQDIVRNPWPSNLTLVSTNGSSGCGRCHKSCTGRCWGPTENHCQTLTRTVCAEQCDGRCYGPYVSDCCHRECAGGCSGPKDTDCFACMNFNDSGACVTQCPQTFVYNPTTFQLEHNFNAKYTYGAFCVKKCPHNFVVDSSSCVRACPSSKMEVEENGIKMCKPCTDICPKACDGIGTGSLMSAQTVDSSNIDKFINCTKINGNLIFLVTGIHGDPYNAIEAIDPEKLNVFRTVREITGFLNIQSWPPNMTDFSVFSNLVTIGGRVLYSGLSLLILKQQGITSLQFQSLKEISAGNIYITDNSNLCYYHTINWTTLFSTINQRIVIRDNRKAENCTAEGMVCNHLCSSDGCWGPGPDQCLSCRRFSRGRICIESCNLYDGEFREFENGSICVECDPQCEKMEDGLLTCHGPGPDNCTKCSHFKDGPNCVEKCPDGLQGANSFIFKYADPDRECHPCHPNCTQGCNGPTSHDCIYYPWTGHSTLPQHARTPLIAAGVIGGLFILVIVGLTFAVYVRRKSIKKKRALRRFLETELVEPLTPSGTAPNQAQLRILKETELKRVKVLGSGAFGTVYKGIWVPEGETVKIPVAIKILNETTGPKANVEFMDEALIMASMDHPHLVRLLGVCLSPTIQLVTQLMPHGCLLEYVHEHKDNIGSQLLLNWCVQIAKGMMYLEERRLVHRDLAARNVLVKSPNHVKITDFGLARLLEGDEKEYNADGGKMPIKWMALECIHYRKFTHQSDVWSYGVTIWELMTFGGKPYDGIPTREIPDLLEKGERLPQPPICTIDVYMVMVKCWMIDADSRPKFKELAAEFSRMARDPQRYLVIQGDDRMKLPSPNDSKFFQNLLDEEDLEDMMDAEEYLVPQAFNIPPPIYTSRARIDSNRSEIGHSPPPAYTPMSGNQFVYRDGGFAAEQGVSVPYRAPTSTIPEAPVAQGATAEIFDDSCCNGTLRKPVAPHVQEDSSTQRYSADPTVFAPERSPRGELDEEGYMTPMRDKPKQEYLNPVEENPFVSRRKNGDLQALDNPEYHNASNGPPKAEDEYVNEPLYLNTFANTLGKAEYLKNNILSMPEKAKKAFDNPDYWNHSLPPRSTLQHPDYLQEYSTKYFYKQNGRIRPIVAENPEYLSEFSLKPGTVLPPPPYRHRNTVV

T1 sequence (P00533 whole entry): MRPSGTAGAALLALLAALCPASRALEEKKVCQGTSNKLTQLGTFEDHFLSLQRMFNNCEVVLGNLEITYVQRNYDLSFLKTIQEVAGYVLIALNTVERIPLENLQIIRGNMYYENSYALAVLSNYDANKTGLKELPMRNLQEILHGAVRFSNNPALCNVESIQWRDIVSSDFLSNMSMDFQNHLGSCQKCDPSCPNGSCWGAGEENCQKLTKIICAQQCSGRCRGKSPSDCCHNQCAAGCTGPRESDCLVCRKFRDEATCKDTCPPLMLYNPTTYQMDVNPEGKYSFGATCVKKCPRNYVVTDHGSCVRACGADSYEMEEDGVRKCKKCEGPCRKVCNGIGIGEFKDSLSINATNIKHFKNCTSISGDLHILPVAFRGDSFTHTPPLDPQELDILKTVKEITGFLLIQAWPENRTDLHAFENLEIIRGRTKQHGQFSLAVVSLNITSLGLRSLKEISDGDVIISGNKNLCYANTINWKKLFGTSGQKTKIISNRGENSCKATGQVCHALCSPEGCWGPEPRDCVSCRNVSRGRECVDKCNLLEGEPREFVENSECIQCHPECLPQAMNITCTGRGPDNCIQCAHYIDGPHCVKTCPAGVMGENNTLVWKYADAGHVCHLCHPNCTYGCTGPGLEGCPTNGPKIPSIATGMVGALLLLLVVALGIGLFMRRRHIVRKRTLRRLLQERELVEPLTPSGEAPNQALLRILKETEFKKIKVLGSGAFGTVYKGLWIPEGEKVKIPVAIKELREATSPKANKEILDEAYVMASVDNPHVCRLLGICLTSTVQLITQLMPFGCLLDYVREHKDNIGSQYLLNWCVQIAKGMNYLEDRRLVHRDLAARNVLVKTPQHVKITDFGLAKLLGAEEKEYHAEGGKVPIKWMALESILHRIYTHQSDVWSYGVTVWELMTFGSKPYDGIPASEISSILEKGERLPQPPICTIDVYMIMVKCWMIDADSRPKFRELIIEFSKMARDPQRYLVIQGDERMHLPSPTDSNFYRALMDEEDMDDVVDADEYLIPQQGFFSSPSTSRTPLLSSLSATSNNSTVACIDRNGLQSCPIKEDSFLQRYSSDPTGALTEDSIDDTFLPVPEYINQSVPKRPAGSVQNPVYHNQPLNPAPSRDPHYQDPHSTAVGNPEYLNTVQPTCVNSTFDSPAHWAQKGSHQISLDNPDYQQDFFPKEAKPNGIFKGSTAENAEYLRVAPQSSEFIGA
Serine/threonine-protein kinase pim-1, sequence (P11309 whole entry, looked up): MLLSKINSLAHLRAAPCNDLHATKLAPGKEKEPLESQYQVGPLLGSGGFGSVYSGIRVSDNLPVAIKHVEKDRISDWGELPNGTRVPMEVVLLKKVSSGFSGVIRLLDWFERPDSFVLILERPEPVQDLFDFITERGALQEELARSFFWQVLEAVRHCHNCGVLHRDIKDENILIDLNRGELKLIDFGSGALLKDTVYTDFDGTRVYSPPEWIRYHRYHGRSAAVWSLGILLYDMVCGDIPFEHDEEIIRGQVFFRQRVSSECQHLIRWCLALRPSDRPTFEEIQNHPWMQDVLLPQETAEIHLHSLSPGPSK

Row | IC50 [2] [nM] | IC50 (cells) [nM] | GI50 (MDA-MB-231 [3]) [nM] | half-life at 0.5 µM [5] [h] | clearance [6] [mL/min/kg] | Cmax [7] [ng/mL] | Tmax [8] [h] | concentration at 24 h [9] [ng/mL] | half-life [10] [h] | AUC(0-t) at 24 h [11] [ng·h/mL] | AUC(0-inf) [12] [ng·h/mL] | CL/F [13] [mL/min/kg] | solubility [19] | inhibition [20] [%] | SMILES | inhibition (Homo sapiens [4]) [%] | Activity (Mus musculus [14]) | Activity (Mus musculus [15]) | Activity (Mus musculus [16]) | Activity (Mus musculus [17]) | Activity (Mus musculus [18]) | also measured
1 |  |  |  |  |  |  |  |  |  |  |  |  |  |  | O=C1NC(=O)/C(=C/c2cccc(C(F)(F)F)c2)S1 |  |  |  |  |  |  | inhibition (Homo sapiens [1]): inactive
2 | 137 | 600 | 900 | 0.367 | 51 | 101 | 1 | 3.5 | 4.3 | 1040 | 1060 | 157 | Soluble | 56.4 | FC(F)(F)c1csc(NC(=S)Nc2ccc3ncnc(Nc4cccc(Cl)c4)c3c2)n1 | 92 | Non-Toxic | Non-Toxic | Non-Toxic | Non-Toxic | Non-Toxic | 
3 | 60.1 | 300 | 1100 | 2.32 | 19 | 327 | 8 | 79 | 7.8 | 5440 | 6330 | 26.3 | Soluble | 87.6 | Fc1cc(F)cc(NC(=S)Nc2ccc3ncnc(Nc4cccc(Cl)c4)c3c2)c1 | 73.5 | Non-Toxic | Non-Toxic | Non-Toxic | Non-Toxic | Non-Toxic | inhibition [21]: inactive; TGI (MDA-MB-231 [22]): Active; TGI (MDA-MB-231 [23]): Active; inhibition [24]: inactive

Source: ChEMBL document CHEMBL4007489, “First Bispecific Inhibitors of the Epidermal Growth Factor Receptor Kinase and the NF-κB Activity As Novel Anticancer Agents” (J Med Chem, 2017)
